These results are taken from ChEMBL document CHEMBL3627669, “Wittig derivatization of sesquiterpenoid polygodial leads to cytostatic agents with activity against drug resistant cancer cells and capable of pyrrolylation of primary amines” (2015).

For one assay, the system named is A549. The experiment in a line: Cytotoxicity against human A549 cells assessed as growth inhibition incubated for 72 hrs by MTT assay. It counts as functional. The settings on record: A549, 72 h. The method in brief: (§1)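 MTT assay. Stocks of 100 or 50 mM in DMSO. Cells seeded at line-dependent density, grown 24–72 h, then treated across […] for 72 h. Negative control 0.1% DMSO, positive control 1 μM phenylarsine oxide. GI50 is the concentration reducing viability 50% relative to control, averaged over experiments each run in sextuplicate.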
A general note: Formazan colour is commonly taken as a measure of viable cells.

In another assay the test system is SK-MEL-28. The experiment in a line: Cytotoxicity against human SK-MEL-28 cells assessed as growth inhibition incubated for 72 hrs by MTT assay. As to conditions: SK-MEL-28, 72 h. It counts as functional. The essentials:
as §1

The test system of another assay is MCF7. In words: Cytotoxicity against human MCF7 cells assessed as growth inhibition incubated for 72 hrs by MTT assay. Format: functional. As to conditions: MCF7, 72 h. The essentials: as §1
A short description of assay [1]: Cytotoxicity against human U373 cells assessed as growth inhibition incubated for 72 hrs by MTT assay. Format: functional, U-373MG ATCC. As to conditions: U373 MG. The essentials: as §1
A short description of assay [2]: Cytotoxicity against human Hs683 cells assessed as growth inhibition incubated for 72 hrs by MTT assay. It counts as functional. The settings on record: Hs 683, 72 h. The method in brief: as §1
For assay [3], the system named is Glioma cell. The experiment in a line: Cytotoxicity against cdkn2a-deficient mouse neurosphere glioma cells at 10 uM after 24 hrs. It counts as functional, cell-based. The method in brief: (§2)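 Primary glioma neurosphere cultures were plated at 0.015×10^6 cells/well (5 replicates) in phenol red-free DMEM-F12. Cells were mixed with bis-AAF-R110 and incubated 2 h at 37 °C, with fluorescence read at 485/520 nm. Signal was blank-subtracted and expressed as fold change over vehicle (mean ± SD, two independent experiments).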

The test system of assay [4] is Glioma cell. In words: Cytotoxicity against cdkn2a-deficient EGFRvIII amplified mouse neurosphere glioma cells using bis-AAF-R110 as substrate at 10 uM preincubated for 24 hrs followed by substrate addition measured after 2 hrs by fluorescence analysis. Format: functional, cell-based. The essentials: as §2
Assay [5] deals with Glioma cell. The experiment in a line: Cytotoxicity against cdkn2a/TRPV1 doubly deficient PDGFB amplified mouse neurosphere glioma cells using bis-AAF-R110 as substrate at 10 uM preincubated for 24 hrs followed by substrate addition measured after 2 hrs by fluorescence analysis. Format: functional, cell-based. The essentials: as §2
A short description of assay [6]: Cytotoxicity against human MES-SA cells assessed as growth inhibition incubated for 48 hrs by MTT assay. Format: functional. The method in brief: (§3)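 MTT assay on MES-SA and MES-SA/Dx5 uterine sarcoma cells in RPMI-1640 with 10% FBS. Dx5 cells were selected by stepwise doxorubicin exposure from 100 to 500 nM and maintained in 500 nM doxorubicin. Cells treated 48 h. GI50 is the concentration reducing viability 50% relative to DMSO control, from two independent experiments with 4 replicates each.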

Assay [7] in a line: Cytotoxicity against human MES-SA/Dx5 cells assessed as growth inhibition incubated for 48 hrs by MTT assay. Format: functional. As to conditions: MES-SA/Dx5, 48 h. The method in brief: as §3
In a further assay the test system is SCC-4. In words: Cytotoxicity against docetaxel-resistant human SCC4 cells assessed as growth inhibition. It counts as functional, cell-based.
For the next assay, the system named is SCC-25. The experiment in a line: Cytotoxicity against cisplatin-resistant human SCC25 cells assessed as growth inhibition. It counts as functional, cell-based.
The test system of a further assay is PC-3. The experiment in a line: Cytotoxicity against docetaxel-resistant human PC3 cells assessed as growth inhibition. Format: functional, cell-based.
Assay [8] deals with Glioma cell. The experiment in a line: Cytotoxicity against cdkn2a-deficient mouse neurosphere glioma cells at 20 uM after 24 hrs. Format: functional, cell-based.
In assay [9] the test system is Glioma cell. The experiment in a line: Cytotoxicity against cdkn2a-deficient EGFRvIII amplified mouse neurosphere glioma cells using bis-AAF-R110 as substrate at 20 uM preincubated for 24 hrs followed by substrate addition measured after 2 hrs by fluorescence analysis. It counts as functional, cell-based. The method in brief:
(§4)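 GBM neurosphere primary cultures carrying cdkn2a deletion with PDGFB or EGFRvIII amplification. Plated at 0.015×10^6 cells/well, 5 replicates per condition, in DMEM-F12 without phenol red. Cell suspension then mixed with bis-AAF-R110 substrate for 2 h at 37 °C and fluorescence read at 485/520 nm. After blank subtraction, signals were normalized to vehicle (=1) to give fold relative cytotoxicity. Mean ± SD of two independent experiments.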

Assay [10] has as its system Glioma cell. In words: Cytotoxicity against cdkn2a/TRPV1 doubly deficient PDGFB amplified mouse neurosphere glioma cells using bis-AAF-R110 as substrate at 20 uM preincubated for 24 hrs followed by substrate addition measured after 2 hrs by fluorescence analysis. It counts as functional, cell-based. The method in brief:
as §4

Assay [11] concerns the target Transient receptor potential cation channel subfamily V member 1 (Rattus norvegicus) (UniProt O35433). In words: Displacement of [3H]-RTX from vanilloid site of TRPV1 receptor in rat spinal cord at 10 uM incubated for 60 mins by scintillation counting analysis. The method in brief:
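Rat spinal cord homogenized in buffer A (pH 7.4, HEPES/sucrose salts). Membranes collected from a 35,000g spin. Binding run with 0.5 mg/mL membranes, 0.25 mg/mL BSA, 2 nM [3H]-RTX, and compound at 10 μM, for 60 min at 37 °C. Nonspecific binding defined with 100 μM unlabeled RTX. Reaction stopped on ice with α1-acid glycoprotein, then centrifuged and the pellet counted by scintillation. Result is % specific binding, mean ± SEM of 3 experiments.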

The target in assay [12] is Transient receptor potential cation channel subfamily V member 1 (Homo sapiens) (UniProt Q8NER1). In words: Activity at TRPV1 in human MDA-MB--231 cells assessed as sustained and asynchronous increase in cytosolic Ca2+ level at 20 uM by FURA2-based fluorescence imaging analysis. Format: cell-based.
The test system of assay [13] is U-373MG ATCC. The experiment in a line: Cytotostatic activity on human U373 cells assessed as change in cell morphology at 25 uM after 72 hrs by videomicroscopic analysis. Format: functional, cell-based.
The test system of assay [14] is U-373MG ATCC. In words: Cytotostatic activity on human U373 cells assessed as change in cell morphology at 35 uM after 72 hrs by videomicroscopic analysis. Format: functional, cell-based.
Assay [15] has as its system U-373MG ATCC. In words: Cytotoxicity against human U373 cells assessed as necrotic and late apoptotic cells at 35 uM after 72 hrs by Trypan blue assay. It counts as functional, cell-based. The method in brief:
(§5)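 U373 cells treated 72 h, stained with trypan blue and imaged. Cells were then fixed with ice-cold methanol and restained as an internal positive control. Single experiment in triplicate.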

The target of assay [16] is Transient receptor potential cation channel subfamily V member 1 (Homo sapiens) (UniProt Q8NER1). In words: Activity at TRPV1 in human MDA-MB--231 cells assessed as transient and synchronous increase in cytosolic Ca2+ level at 80 uM by FURA2-based fluorescence imaging analysis. Format: cell-based.
Assay [17] relates to U-373MG ATCC. In words: Cytotostatic activity on human U373 cells assessed as change in cell morphology at 100 uM after 72 hrs by videomicroscopic analysis. Format: functional, cell-based.
For assay [18], the system named is U-373MG ATCC. In words: Cytotoxicity against human U373 cells assessed as necrotic and late apoptotic cells at 100 uM after 72 hrs by Trypan blue assay. Format: functional, cell-based. The essentials: as §5
For assay [19], the target named is Transient receptor potential cation channel subfamily V member 1 (Homo sapiens) (UniProt Q8NER1). The experiment in a line: Activity at TRPV1 in human MDA-MB--231 cells assessed as transient and synchronous increase in cytosolic Ca2+ level at 80 uM in presence of TRPV1 blocker capsazepine by FURA2-based fluorescence imaging analysis. It counts as cell-based.

Activity calls are given as the source filed them. The rule behind the calls is not given here.

Usually GI50 stands for the concentration that inhibits growth by half. The term inhibition denotes the share of the control response that was lost under treatment.

Chain of Transient receptor potential cation channel subfamily V member 1 (Homo sapiens) (Q8NER1 whole entry): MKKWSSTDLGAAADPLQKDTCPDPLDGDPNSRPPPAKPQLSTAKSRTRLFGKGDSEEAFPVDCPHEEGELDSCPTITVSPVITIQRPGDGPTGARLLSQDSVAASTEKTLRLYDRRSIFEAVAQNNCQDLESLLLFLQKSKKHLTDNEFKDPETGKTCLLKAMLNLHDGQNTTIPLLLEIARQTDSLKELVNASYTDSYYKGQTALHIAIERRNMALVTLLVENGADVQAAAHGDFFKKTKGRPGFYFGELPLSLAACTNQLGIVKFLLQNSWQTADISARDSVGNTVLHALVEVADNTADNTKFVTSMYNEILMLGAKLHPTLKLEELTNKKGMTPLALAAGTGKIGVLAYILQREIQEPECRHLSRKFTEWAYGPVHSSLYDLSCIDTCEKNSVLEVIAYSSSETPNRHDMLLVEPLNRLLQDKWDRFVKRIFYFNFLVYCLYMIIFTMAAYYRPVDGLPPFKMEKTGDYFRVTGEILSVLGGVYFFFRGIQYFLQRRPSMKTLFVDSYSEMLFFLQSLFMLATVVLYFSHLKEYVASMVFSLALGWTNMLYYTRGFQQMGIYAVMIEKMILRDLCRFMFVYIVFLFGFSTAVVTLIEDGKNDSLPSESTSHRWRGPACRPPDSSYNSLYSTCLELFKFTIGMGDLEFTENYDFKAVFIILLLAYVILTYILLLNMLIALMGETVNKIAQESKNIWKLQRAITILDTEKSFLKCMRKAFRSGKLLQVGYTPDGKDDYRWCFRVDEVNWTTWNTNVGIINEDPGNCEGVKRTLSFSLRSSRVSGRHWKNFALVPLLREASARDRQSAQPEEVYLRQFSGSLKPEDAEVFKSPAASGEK
Chain of Transient receptor potential cation channel subfamily V member 1 (Rattus norvegicus) (O35433 whole entry): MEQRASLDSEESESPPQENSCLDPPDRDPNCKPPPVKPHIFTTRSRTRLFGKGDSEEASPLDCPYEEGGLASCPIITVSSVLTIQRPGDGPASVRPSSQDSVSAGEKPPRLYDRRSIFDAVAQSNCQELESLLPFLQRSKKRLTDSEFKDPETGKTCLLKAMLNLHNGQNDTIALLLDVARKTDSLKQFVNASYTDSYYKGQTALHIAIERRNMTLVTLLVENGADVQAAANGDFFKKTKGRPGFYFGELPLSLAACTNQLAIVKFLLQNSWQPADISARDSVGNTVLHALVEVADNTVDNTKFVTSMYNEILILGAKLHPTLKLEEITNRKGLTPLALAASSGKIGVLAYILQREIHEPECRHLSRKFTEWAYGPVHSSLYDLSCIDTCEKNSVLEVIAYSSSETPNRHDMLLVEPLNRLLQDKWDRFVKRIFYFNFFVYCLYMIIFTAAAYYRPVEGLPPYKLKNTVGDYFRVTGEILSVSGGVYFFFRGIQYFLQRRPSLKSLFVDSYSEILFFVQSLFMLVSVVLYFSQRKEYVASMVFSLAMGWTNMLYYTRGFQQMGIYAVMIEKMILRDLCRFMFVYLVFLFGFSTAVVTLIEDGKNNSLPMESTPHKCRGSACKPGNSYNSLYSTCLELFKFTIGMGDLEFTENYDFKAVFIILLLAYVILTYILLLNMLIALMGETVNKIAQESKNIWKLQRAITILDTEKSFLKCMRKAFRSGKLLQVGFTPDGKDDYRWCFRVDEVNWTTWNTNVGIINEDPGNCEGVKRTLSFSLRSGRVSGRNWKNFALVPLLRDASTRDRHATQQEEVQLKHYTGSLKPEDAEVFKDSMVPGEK

As for `CC(=O)/C=C/C1=CC[C@H]2C(C)(C)CCC[C@]2(C)[C@H]1C=O`, the 50% growth inhibitory concentration (GI50) with A549 came out at 24 µM; in the assay with SK-MEL-28, 28 µM; in the assay with MCF7 it was 20 µM; in assay [1], 25 µM; in assay [2] it was 22 µM.

For `C=C(C)[C@@H]1CCC(C)=C[C@H]1c1c(O)cc(CCCCC)cc1O`, the “growth inhibition (GI)” value with Glioma cell [3] and with Glioma cell [4] was “Active” each time. For the same compound, in the assay with Glioma cell [5], the “growth inhibition (GI)” value is “inactive”.

In the case of `CC1(C)CCC[C@]2(C)[C@@H](C=O)C(/C=C/C(=O)OCc3ccccc3)=CC[C@@H]12`, the GI50 is 28 µM in the assay with A549; 39 µM with SK-MEL-28; 27 µM with MCF7; 39 µM in [1]; 31 µM in assay [2].

Consider `COC(=O)/C=C/C1=CC[C@H]2C(C)(C)CCC[C@]2(C)[C@H]1C=O`, for which the GI50 with A549 was 21 µM; in the assay on SK-MEL-28, 27 µM; in the assay with MCF7, 7 µM; in assay [1] it was 22 µM; in [2], 24 µM; in [6], 40 µM. Also, the GI50 in assay [7] worked out at 45 µM. The “growth inhibition (GI)” value in the assay on SCC-4, with SCC-25, in the assay with PC-3, with Glioma cell [8], with Glioma cell [9] and in the assay on Glioma cell [10] was “Active” each time. Also, the outcome in [11] was inactive. The outcome (in assay [12]; in the assay with U-373MG ATCC [13]) was Active.

In the case of `C#CCCCOC(=O)/C=C/C1=CC[C@H]2C(C)(C)CCC[C@]2(C)[C@H]1C=O`, the GI50 in the assay with A549 turned out to be 30 µM; with SK-MEL-28 it was 36 µM; with MCF7, 30 µM; in assay [1] it was 35 µM; in [2], 33 µM. In addition, in the assay on U-373MG ATCC [14], the result was Active. Also, in the assay with U-373MG ATCC [15], the result was inactive.

As for `CCOC(=O)/C(C)=C/C1=CC[C@H]2C(C)(C)CCC[C@]2(C)[C@H]1C=O`, the concentration for 50% growth inhibition (GI50) stood at 26 µM in the assay on A549; 37 µM with SK-MEL-28; 27 µM in the assay with MCF7; 37 µM in assay [1]; 28 µM in assay [2].

`CC[C@]1(O)C[C@@H]2CN(CCc3c([nH]c4ccccc34)[C@@](C(=O)OC)(c3cc4c(cc3OC)N(C)[C@H]3[C@@](O)(C(=O)OC)[C@H](OC(C)=O)[C@]5(CC)C=CCN6CC[C@]43[C@@H]65)C2)C1` [VINBLASTINE]: the concentration for 50% growth inhibition (GI50) in assay [6] stood at 0.006 µM; in [7], 5 µM.

Consider `CC1(C)CCC[C@]2(C)[C@@H](C=O)C(C=O)=CC[C@@H]12` [POLYGODIAL], for which the GI50 with A549 was 90 µM; with SK-MEL-28 it was 65 µM; in the assay with MCF7, 75 µM; in [1], > 100 µM; in assay [2] it was 95 µM. The same compound had an inhibition in assay [11] of 76%. Besides, the outcome (in assay [16]; in the assay with U-373MG ATCC [18]) was Active. In addition, the result (in the assay with U-373MG ATCC [17]; in [19]) was inactive.

Consider `CC1(C)CCC[C@]2(C)[C@@H](C=O)C(/C=C/C#N)=CC[C@@H]12`, for which the GI50 is 27 µM in the assay with A549; 42 µM in the assay on SK-MEL-28; 31 µM in the assay on MCF7; 36 µM in [1]; 28 µM in assay [2].

For the compound `CC(=O)O[C@H]1C(=O)[C@@]2(C)[C@H]([C@H](OC(=O)c3ccccc3)[C@]3(O)C[C@H](OC(=O)[C@H](O)[C@@H](NC(=O)c4ccccc4)c4ccccc4)C(C)=C1C3(C)C)[C@]1(OC(C)=O)CO[C@@H]1C[C@@H]2O` [PACLITAXEL], the results for the GI50 in assay [6] and in assay [7] were 0.007 µM and 10 µM, respectively.

On to `CC(C)(C)OC(=O)/C=C/C1=CC[C@H]2C(C)(C)CCC[C@]2(C)[C@H]1C=O`, for which the concentration for 50% growth inhibition (GI50) in the assay with A549 was 29 µM; in the assay with SK-MEL-28, 41 µM; in the assay on MCF7, 32 µM; in assay [1], 40 µM; in assay [2], 29 µM.

Turning to `CCOC(=O)/C=C/C1=CC[C@H]2C(C)(C)CCC[C@]2(C)[C@H]1C=O`, the GI50 with A549 is 25 µM; in the assay with SK-MEL-28 it was 29 µM; with MCF7 it was 30 µM; in assay [1], 37 µM; in [2], 29 µM.

Take `COC(=O)/C=C/C=C/C1=CC[C@H]2C(C)(C)CCC[C@]2(C)[C@H]1C=O`: the 50% growth inhibitory concentration (GI50) came out at 29 µM in the assay with A549; 25 µM in the assay on SK-MEL-28; 31 µM in the assay on MCF7; 27 µM in [1]; 12 µM in [2].
